Measured values taken from publication PMC3064798 (Nucleic Acids Research, 2011).
Entries after “also recorded” stand apart in the source; their conditions may differ.

Tests used:
Assay type in all cases: biochemical
Bst polymerase = molecular target: T1, Bst polymerase (Geobacillus stearothermophilus, UniProt P52026); assay: PEP
T1 sequence (P52026 1-876): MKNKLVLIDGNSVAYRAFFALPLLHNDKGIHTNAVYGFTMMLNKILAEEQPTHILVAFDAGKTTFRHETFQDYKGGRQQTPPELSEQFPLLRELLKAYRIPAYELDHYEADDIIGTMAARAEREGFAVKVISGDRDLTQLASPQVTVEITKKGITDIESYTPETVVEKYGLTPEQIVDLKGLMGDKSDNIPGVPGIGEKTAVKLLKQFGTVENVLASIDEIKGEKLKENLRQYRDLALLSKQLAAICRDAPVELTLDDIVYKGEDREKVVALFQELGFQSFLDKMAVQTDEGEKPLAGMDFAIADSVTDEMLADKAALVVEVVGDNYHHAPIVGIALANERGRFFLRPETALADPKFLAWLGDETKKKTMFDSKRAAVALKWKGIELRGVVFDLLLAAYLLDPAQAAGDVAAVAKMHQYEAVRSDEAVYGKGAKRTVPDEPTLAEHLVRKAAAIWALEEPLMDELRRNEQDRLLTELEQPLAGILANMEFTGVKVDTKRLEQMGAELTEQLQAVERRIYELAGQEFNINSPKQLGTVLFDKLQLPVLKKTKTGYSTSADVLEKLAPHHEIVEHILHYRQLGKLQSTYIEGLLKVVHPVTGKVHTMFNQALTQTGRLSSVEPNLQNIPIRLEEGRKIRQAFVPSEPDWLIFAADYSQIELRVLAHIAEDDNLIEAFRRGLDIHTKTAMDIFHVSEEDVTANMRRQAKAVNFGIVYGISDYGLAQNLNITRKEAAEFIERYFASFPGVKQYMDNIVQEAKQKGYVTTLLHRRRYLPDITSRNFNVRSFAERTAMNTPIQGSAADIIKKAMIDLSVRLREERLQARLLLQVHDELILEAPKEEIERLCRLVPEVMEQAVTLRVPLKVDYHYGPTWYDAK
How it was run: (§1)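 Polymerase end-point assay for single-base incorporation. 5 nM BODIPY-FL-labelled primer-1 was hybridised to 40 nM oligoTemplate-4, with the interrogation base complementary to dU. Absence of a +1 band on the 377 gel image at 100 μM counts as not active. IC50 was averaged from triplicates ± 1 SD. Incorporation bias is the analog IC50 divided by the natural-nucleotide (HOMedUTP) IC50.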

[1] = molecular target: T2, Therminator II polymerase (Thermococcus sp., UniProt Q56366, A485L/D141A/E143A/Y409V); assay: PEP; details: for Incorporation bias (analog IC50/HOMedUTP IC50): Therminator II
T2 sequence (Q56366 1-775 D141A/E143A/Y409V/A485L): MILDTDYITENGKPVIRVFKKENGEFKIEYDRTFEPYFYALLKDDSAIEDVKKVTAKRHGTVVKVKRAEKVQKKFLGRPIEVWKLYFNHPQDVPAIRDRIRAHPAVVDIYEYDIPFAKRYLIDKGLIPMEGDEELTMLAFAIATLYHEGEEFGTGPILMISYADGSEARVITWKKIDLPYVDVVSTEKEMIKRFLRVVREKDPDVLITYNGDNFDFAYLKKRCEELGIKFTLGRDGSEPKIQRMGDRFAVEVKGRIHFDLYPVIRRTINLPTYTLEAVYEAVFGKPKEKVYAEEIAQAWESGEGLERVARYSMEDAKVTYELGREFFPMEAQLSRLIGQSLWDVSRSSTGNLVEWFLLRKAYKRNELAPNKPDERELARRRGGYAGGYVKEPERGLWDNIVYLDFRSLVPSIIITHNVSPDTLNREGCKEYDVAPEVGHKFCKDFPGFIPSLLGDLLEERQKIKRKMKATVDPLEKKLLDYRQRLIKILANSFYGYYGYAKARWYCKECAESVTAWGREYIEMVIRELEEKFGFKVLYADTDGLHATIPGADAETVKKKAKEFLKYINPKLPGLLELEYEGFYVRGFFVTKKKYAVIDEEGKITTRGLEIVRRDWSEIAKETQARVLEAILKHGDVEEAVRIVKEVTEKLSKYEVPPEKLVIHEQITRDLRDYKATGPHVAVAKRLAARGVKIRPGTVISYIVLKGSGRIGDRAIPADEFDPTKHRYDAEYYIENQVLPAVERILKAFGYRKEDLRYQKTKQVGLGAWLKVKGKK
How it was run: as §1

TaqFS polymerase = TaqFS polymerase (Thermus aquaticus, UniProt P19821, F667Y/G46D); assay: PEP; details: for IC50 values (activity in words): TaqFS, Not Active = no visible +1 band in 377 gel image at 100 μM
How it was run: as §1

Vent(exo^−) polymerase [2] = molecular target: T3, Vent(exo^−) polymerase (Thermococcus litoralis, UniProt P30317, D141A/DEL1082-1471/DEL495-1032/E143A); assay: PEP; details: for Incorporation bias (analog IC50/HOMedUTP IC50): Vent(exo^−)
T3 sequence (P30317 with tags, fused parts or gaps D141A/E143A/DEL495-1032/DEL1082-1471): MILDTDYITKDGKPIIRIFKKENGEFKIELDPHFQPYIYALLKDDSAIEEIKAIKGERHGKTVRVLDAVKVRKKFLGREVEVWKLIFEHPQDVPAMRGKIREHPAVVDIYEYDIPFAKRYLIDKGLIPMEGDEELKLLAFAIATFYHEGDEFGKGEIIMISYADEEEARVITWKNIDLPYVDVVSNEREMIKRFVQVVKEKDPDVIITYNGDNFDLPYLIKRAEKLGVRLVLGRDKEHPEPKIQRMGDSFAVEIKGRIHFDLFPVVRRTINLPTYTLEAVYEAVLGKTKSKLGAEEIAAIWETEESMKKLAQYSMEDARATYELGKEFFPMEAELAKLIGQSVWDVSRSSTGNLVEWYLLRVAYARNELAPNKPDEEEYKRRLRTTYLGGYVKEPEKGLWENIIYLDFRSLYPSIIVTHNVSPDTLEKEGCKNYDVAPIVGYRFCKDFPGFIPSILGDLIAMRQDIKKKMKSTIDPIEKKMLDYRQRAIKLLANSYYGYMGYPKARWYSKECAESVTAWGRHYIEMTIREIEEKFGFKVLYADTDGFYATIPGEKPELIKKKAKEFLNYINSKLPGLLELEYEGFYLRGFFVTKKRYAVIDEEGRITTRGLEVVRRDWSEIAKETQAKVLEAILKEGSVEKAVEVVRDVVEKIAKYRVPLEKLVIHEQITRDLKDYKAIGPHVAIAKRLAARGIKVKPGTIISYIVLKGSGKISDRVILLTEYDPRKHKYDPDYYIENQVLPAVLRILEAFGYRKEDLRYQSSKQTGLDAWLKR
How it was run: as §1

Vent(exo^−) polymerase [3] = molecular target: T3, Vent(exo^−) polymerase; assay: Nucleotide selectivity; details: against a 'G' template base
How it was run: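 Base discrimination was measured by PEP assay. OligoTemplate-4 was replaced with 40 nM oligoTemplate-2 or oligoTemplate-5 to give mismatched template bases. For the T—G mismatch, 5 nM BODIPY-FL primer-3 was hybridised to 40 nM oligoTemplate-8. The selectivity ratio is the mismatched IC50 divided by the matched IC50.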

TaqFS polymerase, sequence (P19821 whole entry G46D/F667Y): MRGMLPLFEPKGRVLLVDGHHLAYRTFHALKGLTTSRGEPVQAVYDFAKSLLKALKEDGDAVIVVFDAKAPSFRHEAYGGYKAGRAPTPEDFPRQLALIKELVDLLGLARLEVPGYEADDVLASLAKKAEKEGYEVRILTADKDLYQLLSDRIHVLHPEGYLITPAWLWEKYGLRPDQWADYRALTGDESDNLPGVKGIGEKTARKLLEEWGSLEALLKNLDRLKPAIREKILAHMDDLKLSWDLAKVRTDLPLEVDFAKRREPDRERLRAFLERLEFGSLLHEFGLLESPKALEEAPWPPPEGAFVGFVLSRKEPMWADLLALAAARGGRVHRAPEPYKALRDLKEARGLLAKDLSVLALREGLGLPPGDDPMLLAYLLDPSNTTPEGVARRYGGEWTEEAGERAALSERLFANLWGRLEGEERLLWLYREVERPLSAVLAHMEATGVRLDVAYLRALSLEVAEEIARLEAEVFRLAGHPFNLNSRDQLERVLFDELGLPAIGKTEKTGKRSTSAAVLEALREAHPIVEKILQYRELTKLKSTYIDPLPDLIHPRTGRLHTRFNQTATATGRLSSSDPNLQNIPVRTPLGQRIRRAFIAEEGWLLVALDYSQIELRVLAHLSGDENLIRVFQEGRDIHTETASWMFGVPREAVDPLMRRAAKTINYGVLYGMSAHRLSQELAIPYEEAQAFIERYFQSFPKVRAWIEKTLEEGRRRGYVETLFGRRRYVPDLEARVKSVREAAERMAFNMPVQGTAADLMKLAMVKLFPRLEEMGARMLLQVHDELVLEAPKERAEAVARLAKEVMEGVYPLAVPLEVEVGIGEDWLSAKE

Compound | IC50 (Bst polymerase) [nM] | Incorporation bias (analog IC50/HOMedUTP IC50) (Bst polymerase; Bst) | IC50 [1] [nM] | Incorporation bias (analog IC50/HOMedUTP IC50) [1] | IC50 values (activity in words) (TaqFS polymerase) | IC50 (Vent(exo^−) polymerase [2]) [nM] | Incorporation bias (analog IC50/HOMedUTP IC50) (Vent(exo^−) polymerase [2]) | IC50 values (activity in words) (Bst polymerase; Bst, Not Active = no visible +1 band in 377 gel image at 100 μM) | Selectivity ratio (mismatched IC50/matched IC50) (Vent(exo^−) polymerase [3]) | IC50 (TaqFS polymerase) [nM]
CC(OCc1cn([C@H]2C[C@H](O)[C@@H](COP(=O)(O)OP(=O)(O)OP(=O)(O)O)O2)c(=O)[nH]c1=O)c1ccccc1[N+](=O)[O-] (mixture of isomers) [dU.II, 5-[1-(2-Nitrophenyl)ethyloxy]methyl-2'-deoxyuridine-5’-triphosphate] | 3500 ± 200 | 1600 | 14 ± 1 | 1.9 | no activity at all | 2.2 ± 0.2 | 1.6 | – | – | –
CC(C)C(OCc1cn([C@H]2C[C@H](O)[C@@H](COP(=O)(O)OP(=O)(O)OP(=O)(O)O)O2)c(=O)[nH]c1=O)c1ccccc1[N+](=O)[O-] (mixture of isomers) [dU.III, 5-[1-(2-Nitrophenyl)-2-methyl-propyloxy]methyl-2'-deoxyuridine-5’-triphosphate] | – | – | 140 ± 10 | 20 | none of the Family A polymerases showed any activity | 5.9 ± 0.7 | 4.2 | none of the Family A polymerases showed any activity; also recorded: Not Active^a | poorly extending the primer before revealing inhibitory effects | –
O=c1[nH]c(=O)n([C@H]2C[C@H](O)[C@@H](COP(=O)(O)OP(=O)(O)OP(=O)(O)O)O2)cc1COCc1ccccc1[N+](=O)[O-] [dU.I, 5-(2-Nitrobenzyloxy)methyl-2'-deoxyuridine-5’-triphosphate] | 98 ± 13 | 45 | 5.7 ± 0.4 | 0.8 | – | 2 ± 0.1 | 1.4 | – | – | 25000
